Test results published in the RNAGym collection of RNA variant scans (doi:10.1038/s41586-018-0170-7).

B1: tRNA (parent)
chain: GUUCCGUUGGCGUAAUGGUAACGCGUCUCCCUCCUAAGGAGAAGACUGCGGGUUCGAGUCCCGUACGGAACG

Variants of: B1
Assay: yeast fitness, log relative to wild type (ln ratio); higher = fitter; tRNA-Arg(CCU), competitive growth, 37 C, 1 M NaCl
Summary of the method: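 A combinatorial tRNA-Arg(CCU) variant library was carried on a HIS3 centromeric plasmid in BY4742 lacking the chromosomal gene, from two independent transformations. Pools grew 4 generations in SC-HIS at 30 °C, then ~6.5 generations (~26.5 h) in SC-HIS 1M NaCl at 37 °C, with three outputs per input. Variants were counted by 125 bp paired-end Illumina sequencing. Fitness is ln of each genotype's generations (OD-scaled log2 output/input frequency, inverse-variance weighted across replicates) over the wild-type's.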
In the case of GGUCCGUUGGCGUAAUGGUAACGCGUCUCCCUCCUAAGGAGAAGACUGCGGGUUCGAGUCCCGUAUGGAUCG [U2G C66U A70U], the “yeast fitness (ln)” value is reported as -0.00968. With AUUCCAUUGGCGUAAUGGUAACGCGUCUCCCUCCUAAGGAGACGACUGCGGGUUCGAGUCCCGUAUGGAAUG [G1A G6A A43C C66U C71U] the “yeast fitness (ln)” value was -0.144. With AGUCCUUUGGCGUAAUGGUAACGCGUCUCCCUCCUAAGGAGACGAUUGCGGGUUCGAGUCCCGUAUGGGGUG [G1A U2G G6U A43C C46U C66U A69G A70G C71U] the “yeast fitness (ln)” value was -0.371. For GUUCCUUUGGCGUAAUGGUAACGCGUCUCCCUCCUAAGGAGAAGACUGCGGGUUCGAGUCCCGUAAGGAACG [G6U C66A], the “yeast fitness (ln)” value was 0.000896. With GUUCCGUUGGCGUAAUGGUAACGCGUCUCCCUCCUAAGGAGAAGAUUGCGGGUUCGAGUCCCGUAAGGAUCG [C46U C66A A70U] the “yeast fitness (ln)” value was 0.00705. With AGUCCGUUGGCGUAAUGGUAACGCGUUUCCCUCCUAAGGAGACGACUGCGGGUUCGAGUCCCGUAAGGGGUG [G1A U2G C27U A43C C66A A69G A70G C71U] the “yeast fitness (ln)” value was -0.472. For AUUCCGUUGGCGUAAUGGUAACGCGUCUCCCUCCUAAGGAGAAGACUGCGGGUUCGAGUCCCGUAUGGGUUG [G1A C66U A69G A70U C71U], the “yeast fitness (ln)” value was -0.364. With GGUCCGUUGGCGUAAUGGUAACGCGUCUCCCUCCUAAGGAGAAGACUGCGGGUUCGAGUCCCGUACGGAUUG [U2G A70U C71U] the “yeast fitness (ln)” value was -0.017. With GUUCCUUUGGCGUAAUGGUAACGCGUUUCCCUCCUAAGGAGACGACUGCGGGUUCGAGUCCCGUAAGGAUUG [G6U C27U A43C C66A A70U C71U] the “yeast fitness (ln)” value was -0.477. In the case of GCUCCGUUGGCGUAAUGGUAACGCGUCUCCCUCCUAAGGAGAAGACUGCGGGUUCGAGUCCCGUAAGGAUCG [U2C C66A A70U], the “yeast fitness (ln)” value is reported as -0.0514. With GUUCCAUUGGCGUAAUGGUAACGCGUCUCCCUCCUAAGGAGACGACUGCGGGUUCGAGUCCCGUAUGGGACG [G6A A43C C66U A69G] the “yeast fitness (ln)” value was -0.109. In the case of GCUCCUUUGGCGUAAUGGUAACGCGUUUCCCUCCUAAGGAGACGAUUGCGGGUUCGAGUCCCGUACGGAAUG [U2C G6U C27U A43C C46U C71U], the “yeast fitness (ln)” value is reported as -0.17. In the case of AGUCCUUUGGCGUAAUGGUAACGCGUCUCCCUCCUAAGGAGAAGACUGCGGGUUCGAGUCCCGUAUGGAGCG [G1A U2G G6U C66U A70G], the “yeast fitness (ln)” value is reported as -0.199. In the case of GCUCCUUUGGCGUAAUGGUAACGCGUUUCCCUCCUAAGGAGAAGAUUGCGGGUUCGAGUCCCGUAAGGAGUG [U2C G6U C27U C46U C66A A70G C71U], the “yeast fitness (ln)” value is reported as -0.0247. With GGUCCUUUGGCGUAAUGGUAACGCGUUUCCCUCCUAAGGAGAAGACUGCGGGUUCGAGUCCCGUAAGGGGUG [U2G G6U C27U C66A A69G A70G C71U] the “yeast fitness (ln)” value was -0.25. With GCUCCAUUGGCGUAAUGGUAACGCGUCUCCCUCCUAAGGAGAAGACUGCGGGUUCGAGUCCCGUAAGGAUUG [U2C G6A C66A A70U C71U] the “yeast fitness (ln)” value was -0.0758. For AUUCCGUUGGCGUAAUGGUAACGCGUCUCCCUCCUAAGGAGAAGAUUGCGGGUUCGAGUCCCGUAAGGAAUG [G1A C46U C66A C71U], the “yeast fitness (ln)” value was -0.243. In the case of ACUCCUUUGGCGUAAUGGUAACGCGUUUCCCUCCUAAGGAGAAGAUUGCGGGUUCGAGUCCCGUACGGGUCG [G1A U2C G6U C27U C46U A69G A70U], the “yeast fitness (ln)” value is reported as -0.219. With GUUCCUUUGGCGUAAUGGUAACGCGUCUCCCUCCUAAGGAGACGAUUGCGGGUUCGAGUCCCGUACGGAGCG [G6U A43C C46U A70G] the “yeast fitness (ln)” value was -0.164. For AUUCCGUUGGCGUAAUGGUAACGCGUCUCCCUCCUAAGGAGAAGACUGCGGGUUCGAGUCCCGUAAGGAGCG [G1A C66A A70G], the “yeast fitness (ln)” value was -0.0993. For GUUCCUUUGGCGUAAUGGUAACGCGUCUCCCUCCUAAGGAGACGACUGCGGGUUCGAGUCCCGUAAGGGACG [G6U A43C C66A A69G], the “yeast fitness (ln)” value was -0.0712. With AUUCCUUUGGCGUAAUGGUAACGCGUUUCCCUCCUAAGGAGAAGACUGCGGGUUCGAGUCCCGUAUGGAGUG [G1A G6U C27U C66U A70G C71U] the “yeast fitness (ln)” value was -0.38. For ACUCCUUUGGCGUAAUGGUAACGCGUCUCCCUCCUAAGGAGAAGACUGCGGGUUCGAGUCCCGUAAGGAUUG [G1A U2C G6U C66A A70U C71U], the “yeast fitness (ln)” value was -0.16. In the case of AGUCCUUUGGCGUAAUGGUAACGCGUUUCCCUCCUAAGGAGAAGAUUGCGGGUUCGAGUCCCGUACGGAUUG [G1A U2G G6U C27U C46U A70U C71U], the “yeast fitness (ln)” value is reported as -0.242. In the case of AGUCCUUUGGCGUAAUGGUAACGCGUCUCCCUCCUAAGGAGACGAUUGCGGGUUCGAGUCCCGUACGGGUUG [G1A U2G G6U A43C C46U A69G A70U C71U], the “yeast fitness (ln)” value is reported as -0.398. For ACUCCGUUGGCGUAAUGGUAACGCGUCUCCCUCCUAAGGAGAAGAUUGCGGGUUCGAGUCCCGUACGGAACG [G1A U2C C46U], the “yeast fitness (ln)” value was -0.0408. In the case of GUUCCAUUGGCGUAAUGGUAACGCGUCUCCCUCCUAAGGAGAAGACUGCGGGUUCGAGUCCCGUAUGGAGUG [G6A C66U A70G C71U], the “yeast fitness (ln)” value is reported as -0.358. In the case of ACUCCGUUGGCGUAAUGGUAACGCGUCUCCCUCCUAAGGAGACGACUGCGGGUUCGAGUCCCGUACGGGAUG [G1A U2C A43C A69G C71U], the “yeast fitness (ln)” value is reported as -0.202. With ACUCCUUUGGCGUAAUGGUAACGCGUCUCCCUCCUAAGGAGACGAUUGCGGGUUCGAGUCCCGUAAGGAGUG [G1A U2C G6U A43C C46U C66A A70G C71U] the “yeast fitness (ln)” value was -0.0283. In the case of GUUCCAUUGGCGUAAUGGUAACGCGUUUCCCUCCUAAGGAGAAGAUUGCGGGUUCGAGUCCCGUACGGGACG [G6A C27U C46U A69G], the “yeast fitness (ln)” value is reported as -0.183. In the case of GGUCCUUUGGCGUAAUGGUAACGCGUUUCCCUCCUAAGGAGACGAUUGCGGGUUCGAGUCCCGUAUGGAGCG [U2G G6U C27U A43C C46U C66U A70G], the “yeast fitness (ln)” value is reported as -0.311. In the case of GGUCCUUUGGCGUAAUGGUAACGCGUUUCCCUCCUAAGGAGACGAUUGCGGGUUCGAGUCCCGUAUGGAUCG [U2G G6U C27U A43C C46U C66U A70U], the “yeast fitness (ln)” value is reported as -0.227. For AGUCCGUUGGCGUAAUGGUAACGCGUUUCCCUCCUAAGGAGACGAUUGCGGGUUCGAGUCCCGUACGGAACG [G1A U2G C27U A43C C46U], the “yeast fitness (ln)” value was -0.038. In the case of AGUCCGUUGGCGUAAUGGUAACGCGUCUCCCUCCUAAGGAGAAGAUUGCGGGUUCGAGUCCCGUACGGGUCG [G1A U2G C46U A69G A70U], the “yeast fitness (ln)” value is reported as -0.238. For AGUCCUUUGGCGUAAUGGUAACGCGUCUCCCUCCUAAGGAGAAGACUGCGGGUUCGAGUCCCGUAAGGAGUG [G1A U2G G6U C66A A70G C71U], the “yeast fitness (ln)” value was -0.525. With AUUCCAUUGGCGUAAUGGUAACGCGUUUCCCUCCUAAGGAGACGACUGCGGGUUCGAGUCCCGUAUGGAAUG [G1A G6A C27U A43C C66U C71U] the “yeast fitness (ln)” value was -0.505. With ACUCCUUUGGCGUAAUGGUAACGCGUCUCCCUCCUAAGGAGAAGAUUGCGGGUUCGAGUCCCGUAAGGGUCG [G1A U2C G6U C46U C66A A69G A70U] the “yeast fitness (ln)” value was 0.0136. In the case of GCUCCUUUGGCGUAAUGGUAACGCGUUUCCCUCCUAAGGAGAAGACUGCGGGUUCGAGUCCCGUAAGGAUUG [U2C G6U C27U C66A A70U C71U], the “yeast fitness (ln)” value is reported as -0.26.
